# Data taken from ChEMBL document CHEMBL1121813, “Dihydrochalcone sweeteners. A study of the atypical temporal phenomena” (1981).
# Experiments:
# Type in all cases: functional
# Homo sapiens [1] = organism: Homo sapiens; assay: Intensity calculated on a weight basis relative to an 85500 ppm sucrose solution at a concentration of 1013 ppm (mean value)
# Procedure, shortened: (§1)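 Trained human panel tasted aqueous solutions of purity-checked (≥95 weight percent) compounds cleared for mutagenicity and mouse oral toxicity. Weight-basis intensity I_w = perceived intensity × (85500 ppm sucrose / compound concentration in ppm). The mean is reported with 2S_m limits; data deviating excessively at 95% confidence were rejected by the t-value method.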
# Homo sapiens [2] = organism: Homo sapiens; assay: Bitter character at a concentration of 1013 ppm (mean value)
# Procedure, shortened: (§2)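 Trained human panel tasted aqueous solutions. Each judge reported whether there was an aftertaste and its character (sweet, bitter or bitter-sweet). The value is the percentage of judgments reporting a bitter aftertaste.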
# Homo sapiens [3] = organism: Homo sapiens; assay: Other taste character at a concentration of 1013 ppm (mean value)
# Procedure, shortened: (§3)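 Trained human panel tasted aqueous solutions of each compound. Aftertaste is scored as the percentage of judgments reporting one, with its character coded sweet (s), bitter (b) or bitter-sweet (bs).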
# Homo sapiens [4] = organism: Homo sapiens; assay: Experimentally determined perceived intensity of compound at a concentration of 1013 ppm (mean value)
# Procedure, shortened: (§4)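 Trained human sensory panel of judges tasted aqueous solutions of the compound. Samples had to be ≥95 weight % pure (HPLC, proton titration, Karl Fischer), non-mutagenic in five Salmonella typhimurium strains with and without microsomal activation, and non-toxic in a single-oral-dose mouse test. Perceived intensity (Ip) was read from time–intensity curves at 4- or 6-s intervals and averaged. Outliers at the 95% level were rejected by t-value. Values reported as mean (2Sm).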
# Homo sapiens [5] = organism: Homo sapiens; assay: Sweet / Bitter character at a concentration of 1013 ppm (mean value); 28/72
# Homo sapiens [6] = organism: Homo sapiens; assay: Number of taste judgments per compound
# Homo sapiens [7] = organism: Homo sapiens; assay: Percentage of judgments reporting an aftertaste at a concentration of 1013 ppm and character thereof
# Procedure, shortened: (§5)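 Trained judges tasted aqueous solutions of the compounds, which had to be ≥95 weight percent pure and to have passed mutagenicity and single oral dose toxicity screening. The value is the percentage of panel judgments reporting an aftertaste. Where given, its character is recorded as sweet, bitter or bitter-sweet.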
# Homo sapiens [8] = organism: Homo sapiens; assay: Sweet character at a concentration of 1013 ppm (mean value)
# Homo sapiens [9] = organism: Homo sapiens; assay: Intensity calculated on a molar basis relative to a 0.25 M sucrose solution at a concentration of 1013 ppm (mean value)
# Procedure, shortened: (§6)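 Trained human judges tasted aqueous solutions of the test compound; compounds were first required to be ≥95 weight percent pure and free of mutagenicity (five Salmonella typhimurium strains, ± microsomal activation) and of single oral dose mouse toxicity. Molar intensity I_m = perceived intensity × (0.25 M sucrose / compound molar concentration). The mean is reported with 2S_m limits; outliers were rejected at 95% confidence by t-value.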
# Homo sapiens [10] = organism: Homo sapiens; assay: Salty character at a concentration of 1013 ppm (mean value)
# Homo sapiens [11] = organism: Homo sapiens; assay: Sour character at a concentration of 1013 ppm (mean value)
# Homo sapiens [12] = organism: Homo sapiens; assay: Intensity calculated on a weight basis relative to an 85500 ppm sucrose solution at a concentration of 1001 ppm (mean value); procedure, shortened: as §1
# Homo sapiens [13] = organism: Homo sapiens; assay: Bitter character at a concentration of 1001 ppm (mean value); procedure, shortened: as §2
# Homo sapiens [14] = organism: Homo sapiens; assay: Experimentally determined perceived intensity of compound at a concentration of 1001 ppm (mean value); procedure, shortened: as §4
# Homo sapiens [15] = organism: Homo sapiens; assay: Sweet / Bitter character at a concentration of 1001 ppm (mean value)
# Homo sapiens [16] = organism: Homo sapiens; assay: Percentage of judgments reporting an aftertaste at a concentration of 1001 ppm and character thereof; Sweet; procedure, shortened: as §5
# Homo sapiens [17] = organism: Homo sapiens; assay: Sweet character at a concentration of 1001 ppm (mean value)
# Homo sapiens [18] = organism: Homo sapiens; assay: Intensity calculated on a molar basis relative to a 0.25 M sucrose solution at a concentration of 1001 ppm (mean value)
# Procedure, shortened: (§7)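 Panel-derived mean perceived intensity (Ip) converted to a molar basis by Im = Ip × (0.25 M / Y), where Y is the compound's molar concentration. Reference is a 0.25 M sucrose solution. Reported with limits of 2Sm.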
# Homo sapiens [19] = organism: Homo sapiens; assay: Sour character at a concentration of 1001 ppm (mean value)
# Homo sapiens [20] = organism: Homo sapiens; assay: Salty character at a concentration of 1001 ppm (mean value)
# Homo sapiens [21] = organism: Homo sapiens; assay: Other taste character at a concentration of 1001 ppm (mean value); procedure, shortened: as §3
# Homo sapiens [22] = organism: Homo sapiens; assay: Sour character at a concentration of 250 ppm (mean value)
# Procedure, shortened: (§8)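 Trained human sensory panel (Swartz method) tasted dilute aqueous solutions of the compounds, which had to be ≥95 weight percent pure and free of mutagenicity and toxicity. Taste character is reported as the mean value with 2S_m limits. Data deviating excessively at the 95% confidence level were rejected by the t-value method.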
# Homo sapiens [23] = organism: Homo sapiens; assay: Intensity calculated on a weight basis relative to an 85500 ppm sucrose solution at a concentration of 250 ppm (mean value); procedure, shortened: as §1
# Homo sapiens [24] = organism: Homo sapiens; assay: Bitter character at a concentration of 250 ppm (mean value); procedure, shortened: as §2
# Homo sapiens [25] = organism: Homo sapiens; assay: Experimentally determined perceived intensity of compound at a concentration of 250 ppm (mean value); procedure, shortened: as §4
# Homo sapiens [26] = organism: Homo sapiens; assay: Sweet / Bitter character at a concentration of 250 ppm (mean value); 92/8
# Homo sapiens [27] = organism: Homo sapiens; assay: Sweet character at a concentration of 250 ppm (mean value); procedure, shortened: as §8
# Homo sapiens [28] = organism: Homo sapiens; assay: Intensity calculated on a molar basis relative to a 0.25 M sucrose solution at a concentration of 250 ppm (mean value); procedure, shortened: as §6
# Homo sapiens [29] = organism: Homo sapiens; assay: Salty character at a concentration of 250 ppm (mean value); procedure, shortened: as §8
# Homo sapiens [30] = organism: Homo sapiens; assay: Other taste character at a concentration of 250 ppm (mean value); procedure, shortened: as §8
# Homo sapiens [31] = organism: Homo sapiens; assay: Percentage of judgments reporting an aftertaste at a concentration of 250 ppm and character thereof; procedure, shortened: as §5
# Homo sapiens [32] = organism: Homo sapiens; assay: Sweet character at a concentration of 497 ppm (mean value)
# Homo sapiens [33] = organism: Homo sapiens; assay: Percentage of judgments reporting an aftertaste at a concentration of 497 ppm and character thereof
# Homo sapiens [34] = organism: Homo sapiens; assay: Intensity calculated on a weight basis relative to an 85500 ppm sucrose solution at a concentration of 497 ppm (mean value); procedure, shortened: as §1
# Homo sapiens [35] = organism: Homo sapiens; assay: Experimentally determined perceived intensity of compound at a concentration of 497 ppm (mean value); procedure, shortened: as §4
# Homo sapiens [36] = organism: Homo sapiens; assay: Bitter character at a concentration of 497 ppm (mean value); procedure, shortened: as §2
# Homo sapiens [37] = organism: Homo sapiens; assay: Sour character at a concentration of 497 ppm (mean value)
# Homo sapiens [38] = organism: Homo sapiens; assay: Sweet / Bitter character at a concentration of 497 ppm (mean value); 0/100
# Homo sapiens [39] = organism: Homo sapiens; assay: Intensity calculated on a molar basis relative to a 0.25 M sucrose solution at a concentration of 497 ppm (mean value); procedure, shortened: as §6
# Homo sapiens [40] = organism: Homo sapiens; assay: Salty character at a concentration of 497 ppm (mean value)
# Homo sapiens [41] = organism: Homo sapiens; assay: Other taste character at a concentration of 497 ppm (mean value); procedure, shortened: as §8
# Homo sapiens [42] = organism: Homo sapiens; assay: Intensity calculated on a weight basis relative to an 85500 ppm sucrose solution at a concentration of 1000 ppm (mean value); procedure, shortened: as §1
# Homo sapiens [43] = organism: Homo sapiens; assay: Bitter character at a concentration of 1000 ppm (mean value); procedure, shortened: as §2
# Homo sapiens [44] = organism: Homo sapiens; assay: Other taste character at a concentration of 1000 ppm (mean value); procedure, shortened: as §3
# Homo sapiens [45] = organism: Homo sapiens; assay: Experimentally determined perceived intensity of compound at a concentration of 1000 ppm (mean value); procedure, shortened: as §4
# Homo sapiens [46] = organism: Homo sapiens; assay: Sweet / Bitter character at a concentration of 1000 ppm (mean value); 75/25
# Homo sapiens [47] = organism: Homo sapiens; assay: Percentage of judgments reporting an aftertaste at a concentration of 1000 ppm and character thereof; procedure, shortened: as §5
# Homo sapiens [48] = organism: Homo sapiens; assay: Sweet character at a concentration of 1000 ppm (mean value)
# Homo sapiens [49] = organism: Homo sapiens; assay: Intensity calculated on a molar basis relative to a 0.25 M sucrose solution at a concentration of 1000 ppm (mean value); procedure, shortened: as §7
# Homo sapiens [50] = organism: Homo sapiens; assay: Sour character at a concentration of 1000 ppm (mean value)
# Homo sapiens [51] = organism: Homo sapiens; assay: Salty character at a concentration of 1000 ppm (mean value)
compound,measurement,setting,value
COc1ccc(/C=C/C(=O)c2ccc(OCCCS(=O)(=O)[O-])cc2O)cc1O.[K+],IW,Homo sapiens [1],38
same,Taste character,Homo sapiens [2],59
same,Taste character,Homo sapiens [3],18
same,IP,Homo sapiens [4],0.45
same,Taste character,Homo sapiens [5],28
same,Judgments,Homo sapiens [6],12
same,Judgments,Homo sapiens [7],100
same,Taste character,Homo sapiens [8],23
same,IM,Homo sapiens [9],50
same,Taste character,Homo sapiens [10],0
same,Taste character,Homo sapiens [11],0
COc1ccc(CCc2noc3cc(OCC(=O)[O-])cc(O)c23)cc1O.[Na+],IW,Homo sapiens [12],32
same,Taste character,Homo sapiens [13],22
same,IP,Homo sapiens [14],0.38
same,Taste character,Homo sapiens [15],75
same,Judgments,Homo sapiens [6],12
same,Judgments,Homo sapiens [16],100
same,Taste character,Homo sapiens [17],66
same,IM,Homo sapiens [18],36
same,Taste character,Homo sapiens [19],0
same,Taste character,Homo sapiens [20],0
same,Taste character,Homo sapiens [21],12
COc1ccc(CCC(=O)c2c(O)cc(OCCC(O)C(=O)[O-])cc2O)cc1O.[Na+] (stereo not given),Taste character,Homo sapiens [22],0
same,IW,Homo sapiens [23],440
same,Taste character,Homo sapiens [24],8
same,IP,Homo sapiens [25],1.28
same,Judgments,Homo sapiens [6],4
same,Taste character,Homo sapiens [26],92
same,Taste character,Homo sapiens [27],92
same,IM,Homo sapiens [28],550
same,Taste character,Homo sapiens [29],0
same,Taste character,Homo sapiens [30],0
same,Judgments,Homo sapiens [31],100
O=C([O-])COc1cc(O)c(C(=O)CCc2ccc3c(c2)OCO3)c(O)c1.[Na+],Taste character,Homo sapiens [32],0
same,Judgments,Homo sapiens [33],100
same,IW,Homo sapiens [34],140
same,IP,Homo sapiens [35],0.83
same,Taste character,Homo sapiens [36],79
same,Taste character,Homo sapiens [37],0
same,Judgments,Homo sapiens [6],12
same,Taste character,Homo sapiens [38],0
same,IM,Homo sapiens [39],160
same,Taste character,Homo sapiens [40],0
same,Taste character,Homo sapiens [41],21
COc1ccc(CCC(=O)c2c(O)cc(OCCN)cc2O)cc1O,IW,Homo sapiens [42],86
same,Taste character,Homo sapiens [43],25
same,Taste character,Homo sapiens [44],0
same,IP,Homo sapiens [45],1
same,Taste character,Homo sapiens [46],75
same,Judgments,Homo sapiens [6],1
same,Judgments,Homo sapiens [47],100
same,Taste character,Homo sapiens [48],75
same,IM,Homo sapiens [49],87
same,Taste character,Homo sapiens [50],0
same,Taste character,Homo sapiens [51],0
